# From PubChem BioAssay
# Shown are actives, neighbours in structure and some others; about 3.4% of the full set was active somewhere.
# MC4R barr agon = activates human MC4R beta-arrestin recruitment; P32245; U2OS MC4R beta-arrestin complementation, luminescence; percent of melanotan II response, DMSO zero; activation, % at 8.9 µM; actives 0.98% (n = 360,000); AID 540308;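 active = activation above a per-plate cutoff, the mean activation of sample wells on that plate plus 3 SD, cut at about 8% in these data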
# TMEM16A inh = inhibitors of mouse TMEM16A calcium-activated chloride channel | HEK293 TMEM16A/YFP iodide influx fluorescence, ionomycin | normalized B-score (activity score, 25-100; higher = stronger inhibition) at 10 µM | actives 1.2% (n = 310,000) | AID 588511;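 active = ratio plate-corrected score three or more library SD toward inhibition, starting fluorescence score within five deviations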;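 also: score derived from kinetic fluorescence span divided by baseline fluorescence per well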
# HTR2A ag = mouse HTR2A agonism via beta-arrestin recruitment. P35363. CHO-K1 mHTR2A beta-arrestin complementation, luminescence; percent of 30 µM serotonin response. activation, % at 7.6 µM. actives 0.66% (n = 360,000). AID 624169;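 active = activation above a run cutoff, the mean activation of all tested compounds plus 3 SD, cut at about 14% in these data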;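 also: 0% = plate median of compound wells and 100% = 30 µM serotonin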
# ANO1 activ = activates or potentiates the mouse TMEM16A chloride channel; B-score at 10 µM; Q8BHY3; HEK293 TMEM16A/YFP-H148Q/I152L, iodide quench fluorescence; hits give low values; actives 0.3% (n = 340,000);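 active = fluorescence-ratio B-score plate-corrected deviation score at least 3 library SD below zero, with starting fluorescence score within 5 deviations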;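 also: channel opened by trigger with iodide after compound preincubation; score built on the fluorescence ratio of max minus min over baseline; more negative score means more quench and so TMEM16A activation or potentiation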
# beta cell repl = MIN6 beta-cell proliferation induction | AID 2380 | proliferation, % at 10 µM | MIN6 cells proliferation, ATPlite luminescence, 48 h; cells starved in 0.2% serum; 100% = growth in 10% serum | actives 0.29% (n = 330,000);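 active = compounds whose signal lies at least 3.5 SD above the mean of all wells on their plate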;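 also: 0% = DMSO-treated cells in low-serum medium and 100% = 10% serum control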
# MC4R antagonist = antagonists of human melanocortin 4 receptor (MC4R) | P32245 | MC4R-expressing cells, MTII-stimulated cAMP, LANCE TR-FRET | inhibition, % at 6.5 µM | actives 0.48% (n = 360,000);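 active = inhibition above its plate's cutoff, the mean of tested wells on that plate plus 3 SD, cut at about 29% in these data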;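 also: 0% = Melanotan II alone and 100% = Melanotan II plus saturating MCL0020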
#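 Material: U2OS-MC4R stable cell line | Reagent: Melanotan II challenge after compound preincubation | Doses: One concentration, 6.5 µM nominal | Incubation: 30-min compound preincubation, 1-h Melanotan II challenge, 1-h detection, room temperature | Signal: TR-FRET cAMP assay | Replicates: One well per compound, no replicates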
# The depositor's hits bear a star; i = inactive; nt = no result shown.
SMILES,MC4R barr agon,TMEM16A inh,HTR2A ag,ANO1 activ,beta cell repl,MC4R antagonist
COc1ccc(-c2nnc3sc(COc4ccc(C)cc4)nn23)cc1,7,i,6,i,-2,29*
CC1(c2nnc(-c3cccc(Cl)c3)o2)CC(c2cccc([N+](=O)[O-])c2)=NO1 (stereo unspecified),-1,i,2,-27*,-4,5
CC(C)[C@H](NC(=O)c1ccco1)C(=O)OCC(=O)Nc1cccc(F)c1,0,i,-1,-41*,-2,1
N/C(=N\OC(=O)c1ccccc1Br)c1ccc([N+](=O)[O-])cc1,8.6*,i,4,i,-4,-16
Cc1nc(N/N=C/c2ccccc2)nc(N(C)c2ccccc2)c1[N+](=O)[O-],10*,i,0,i,0,4
O=C(Nc1ccncc1)c1cc(C2CCCCN2C(=O)CCCc2ccccc2)on1 (stereo unspecified),0,nt,1,nt,nt,-3
Cc1cc(=O)[nH]c(SCC(=O)Nc2nc3ccccc3s2)n1,-2,i,0,i,-3,5
CC1(c2nnnn2Cc2ccccc2)CCC(=O)N1Cc1ccc(F)cc1 (stereo unspecified),nt,nt,2,nt,nt,nt
COc1ccc(C(=O)Nc2ccc3c(c2)C(=O)NC3=O)cc1,1,i,-1,i,2,1
CC(C)(C)n1nnnc1C(c1cccnc1)N(Cc1ccccc1)Cc1ccco1 (stereo unspecified),2,i,-4,i,0,1
Cc1ccc(S(=O)(=O)Nc2ccccc2N2CCCCC2)cc1,6,nt,0,-20*,-4,4
Cc1ccccc1-c1nnn(Cc2cccc(S(=O)(=O)N3CCOCC3)c2)n1,-2,nt,-3,i,-2,13
CC(C)c1ccc(-n2nnnc2SCC(=O)NC2CC2)cc1,0,nt,-3,nt,1,3
Cc1cccc(C)c1OCC(=O)Nc1cccc(NC(=O)c2ccco2)c1,0,100*,-4,i,1,8
COc1ccccc1-c1cc(C(F)(F)F)c(C#N)c(=O)[nH]1,1,i,3,i,-1,7
COc1ccc(-n2c(-c3ccc(Cl)cc3)c[n+]3c2CCCCC3)cc1,-1,i,3,i,-4,-2
COc1ccccc1N1C(=O)c2ccccc2NC1c1ccncc1 (stereo unspecified),-1,i,0,i,0,3
COc1cc([N+](=O)[O-])ccc1NC(=S)NNC(=O)c1ccc2c(c1)OCO2,-3,100*,1,i,-6,-2
CC(=O)Nc1ccnn1C1CCN(C(=O)c2cccc(C)c2C)CC1,-2,i,-2,i,-1,1
CCCCc1nnc(NC(=O)c2ccc(OCc3c(C)noc3C)cc2)s1,-1,nt,-4,i,-2,14
COCCNC(=O)C[C@@H]1C[C@H]2c3cc(NC(=O)Nc4ccc(F)cc4)ccc3O[C@H]2[C@H](CO)O1,1,nt,1,nt,nt,1
O=c1c2ccccc2nc(COc2ccccc2)n1/N=C/c1cn[nH]c1-c1ccccc1,4,i,-4,-6.5*,3,24
COc1cccc(CN(Cc2ccco2)C(c2ccc(F)cc2)c2nnnn2C(C)(C)C)c1 (stereo unspecified),0,i,-1,-26*,-5,6
COc1cccc(NC(=O)CN(C)C(=O)CCCc2nc3ccccc3c(=O)[nH]2)c1,-1,nt,8,i,4,8
COc1cccc(-c2c(C(=O)N/N=C/c3ccncc3)nnn2-c2nonc2N)c1,-3,i,5,i,2,5
SMILES,MC4R barr agon,TMEM16A inh,HTR2A ag,ANO1 activ,beta cell repl,MC4R antagonist
COc1cccc(N2CCN(CC(=O)Nc3nnc(-c4ccccc4)s3)CC2)c1,-1,25*,-8,i,0,0
COc1ccc(-c2nn(-c3ccccc3)cc2/C=N/NC(=S)NC(C)C)cc1OC,-2,i,-4,i,-3,-1
O=C(NCc1nnc(SCC(=O)N2CCCC2)o1)c1ccco1,2,i,0,i,2,1
COc1cc(/C=C(\C#N)C(=O)N2CCc3ccccc32)ccc1O,-2,i,5,i,0,7
CCN(CC)S(=O)(=O)c1cccc(NC(=O)Nc2cccc(C(F)(F)F)c2)c1,4,100*,-3,i,-6,19
O=C(Cc1coc2ccc3ccccc3c12)NC1CCCc2ccccc21 (stereo unspecified),9.1*,i,0,i,-4,5
COc1ccc(S(=O)(=O)N2CCCCCC2)cc1C(=O)OCC(=O)NC1CCS(=O)(=O)C1 (stereo unspecified),-1,nt,-2,i,-1,10
O=C(CSc1nnc(-c2ccccc2Br)o1)N1CCOCC1,1,i,5,i,0,20
CN(C)c1ccc(C(C(=O)NCC2CCCO2)N(Cc2ccccc2)C(=O)c2snc(C(N)=O)c2N)cc1 (stereo unspecified),1,i,5,i,8.8*,8
COc1cc2c3c(cccc3c1)C(=O)N(CCN1CCCC1)C2=O,-4,nt,4,nt,nt,-2
Cc1sc2c(=O)n3c(nc2c1C(=O)NC1CCCCC1)CCCCC3,0,i,7,i,-2,2
CCCn1c(N)c(Sc2ccccc2)c(=O)n(CCC)c1=O,-2,i,18*,i,2,5
O=C(Nc1cccc(Cl)c1Cl)C1CCN(C(=O)c2cccs2)CC1,-2,i,-5,i,1,2
CN(C)c1ncc(S(=O)(=O)c2ccc(Cl)cc2)c(-c2ccc(Cl)cc2Cl)n1,-1,i,0,-7.7*,-6,6
CCCCCCOC1(c2ccccc2)OC(=O)c2ccccc21 (stereo unspecified),2,25*,-2,i,-6,8
COc1ccc(/C=N/NC(=O)c2cccc([N+](=O)[O-])c2)cc1OC(=O)c1ccccc1,-3,i,-9,i,-4,-22
O=C(Nc1cc(C(F)(F)F)cc(C(F)(F)F)c1)Nc1cnn(-c2ccc([N+](=O)[O-])cc2)c1C(F)(F)F,-1,100*,-1,i,-1,8
C#CCOCCOCCOCCNc1nc(N2CCN(C(=O)CCCCCCCCCCNC(=O)[C@H](CCCCN)n3cc(C[C@@H](C)CC)nn3)CC2)nc(N2CCN(C(=O)CCCCCCCCCCNC(=O)[C@H](CCCN=C(N)N)n3cc(C[C@@H](C)CC)nn3)CC2)n1,-2,100*,3,-23*,-8,83*
Cc1ccc(C(=O)OC(C(=O)Nc2ccc(Cl)cc2C(F)(F)F)c2ccccc2)cc1 (stereo unspecified),9.5*,i,-3,i,-1,6
Cc1cccc(C)c1-n1nnnc1C1(C)CCC(=O)N1C1CC1 (stereo unspecified),nt,nt,12,nt,nt,nt
C/C(=N\NS(=O)(=O)c1ccccc1)c1cc(Cl)cc(Cl)c1O,-3,100*,-1,i,-5,-3
COC(=O)c1ccccc1NC(=O)CSCC(=O)Nc1ccccc1,1,i,18*,i,-1,0
